Source: PubChem BioAssay
Records with an inconclusive call do not appear.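 How the source made its calls, unless noted: active means growth inhibition above 25% in both replicates, a cutoff set 3 SD above the mean; inconclusive means above 25% in only one replicate; inactive means the rest.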

Tests used:
[1] = OD615 S. cerevisiae growth inhibition, permissive medium, pilot counter-assay, permissive growth control for S. cerevisiae lifespan shortening project (AID 705); conditions: OD615, 24 h, at 10 µM, hits give high values
Procedure, shortened: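 Timing: 24 h exposure, 30 °C / Material: Saccharomyces cerevisiae strain carrying genetically modified DeaD replicative-lifespan system / Signal: OD at 615 nm / Compound: 10 µM single dose, 0.25% DMSO / Medium: SC raffinose/galactose permissive medium / Evaluation: reduction in yeast growth (OD615)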

[2] = Restrictive medium S. cerevisiae growth inhibition, OD615, pilot screen of yeast lifespan reduction project, restrictive growth control (AID 706;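 active means growth inhibition above a set limit, 3 SD over mean compound inhibition, in both replicates, cut at about 43% in these data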;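 further: modified DeaD lifespan yeast strain shifted to restrictive glucose medium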); conditions: OD615, 48 h, at 10 µM, hits give high values
Procedure, shortened: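 System: Engineered S. cerevisiae DeaD strain | Detection: OD615 | Buffer or medium: CSMM-D glucose medium | Doses: 10 µM compound, 0.25% DMSO | Timing: 4 h pre-growth plus 48 h compound exposure, 30 °C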

[3] = viability gain of MRP-1-high H69AR cells under doxorubicin, pilot screen, MRP-1 activator project, CellTiter-Glo, duplicate (AID 807;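 active means viability increase at or above a cutoff of the median across tested compounds plus 3 SD, cut at about 8.5% in these data, passing the limit was not always enough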;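 further: compound pretreatment 18-22 h then 72 h combined with doxorubicin; 0% = doxorubicin alone and 100% = vehicle without doxorubicin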); conditions: H69AR viability with doxorubicin, CellTiter-Glo luminescence; at 10 µM; hits give high values
[4] = growth suppression of beta-catenin knockout HCT116, pilot screen, human colon tumor cells (AID 823;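 active means cell viability at or below a set limit in both duplicate runs, the limit being the all-compound median minus 4 SD, cut at about 23% in these data, passing the limit was not always enough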;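 further: 0% = wells killed by 20 µM Hyamine and 100% = untreated DMSO cell wells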); conditions: CellTiter-Glo, 60 h, at 10 µM, hits give low values
[5] = growth suppression of PTEN-deleted HCT116, pilot screen, cell-based, HCT116 clonal line, CellTiter-Glo (AID 824;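 active means viability at or below 27.92% in each of two runs, the all-compound median minus 4 SD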;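 further: 0% = 20 µM Hyamine control and 100% = vehicle cell control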); conditions: 60 h, at 10 µM, hits give low values
[6] = inhibitors of the yeast RAM network, pilot screen, dse1pr::URA3 reporter, 5-FOA selection (AID 869;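 active means inhibition over a set limit, the all-compound mean plus 3 SD, in both replicate runs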;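 further: 0% = DMSO wells with no growth and 100% = 10 µM 1-NA-PP1 with full growth; RAM network block rescues cells from 5-FOA so hits raise OD615 growth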); conditions: S. cerevisiae dse1pr::URA3 5-FOA growth, OD615, 2 d; at 10 µM; hits give high values; strain carries analog-sensitive mutant Cbk1 kinase
[7] = RAM signaling pathway blockade in yeast – S. cerevisiae, Pdr1DBD-CYC8 efflux-inhibited sensitized strain, primary screen (AID 1298;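 active means RAM network inhibition above 8.4% in each of two replicates, 3 SD over the compound average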;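 further: 0% = DMSO untreated cells without growth and 100% = 10 µM 1-NA-PP1 full growth; higher means more yeast growth rescued from 5-FOA killing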); conditions: S. cerevisiae cbk1-as DSE1-URA3 strain, 5-FOA growth OD615, 2 d; at 50 µM; hits give high values

CCCOc1cccc(C(=O)Nc2cccc(NC(=O)c3ccco3)c2)c1
inactive: growth inhibition [1] -11.2% | growth inhibition [2] -14.9% | viability increase [3] -3.58% | viability [4] 85.3% | viability [5] 91.6% | inhibition [6] 1.04% | RAM network inhibition [7] 8.68%

Clc1ccc(-c2nnc(N3CCCC3)nn2)cc1
inactive: growth inhibition [1] -7.18% | growth inhibition [2] 4.79% | viability increase [3] -2.71% | viability [4] 86.6% | viability [5] 92.2% | inhibition [6] 0.995% | RAM network inhibition [7] 0.52%

CCC(=O)Nc1nc2ccc3nc(C)sc3c2s1
inactive: growth inhibition [1] -5.17% | growth inhibition [2] 32.5% | viability increase [3] -4.98% | viability [4] 75.3% | viability [5] 81.1% | inhibition [6] 0.415% | RAM network inhibition [7] 2.94%

O=C(NCc1ccccn1)Nc1cccc(Cl)c1
inactive: growth inhibition [1] -14.7% | growth inhibition [2] -9.4% | viability increase [3] -2.22% | viability [4] 97.7% | viability [5] 94.5% | inhibition [6] 0.095% | RAM network inhibition [7] 2.46%

COCCn1c(SCC(N)=O)nc2c(c1=O)SC(C)C2 (stereo not drawn)
inactive: growth inhibition [1] -1.48% | growth inhibition [2] -3.57% | viability increase [3] 0.08% | viability [4] 99.4% | viability [5] 97% | inhibition [6] 1.84% | RAM network inhibition [7] 5.52%

Cc1noc(C(=O)NCc2cccnc2)c1Cl
inactive: growth inhibition [1] -7.93% | growth inhibition [2] -8.18% | viability increase [3] 1.31% | viability [4] 110% | viability [5] 101% | inhibition [6] 0.865% | RAM network inhibition [7] 5.93%

Cc1cccc(N2CCN(C(=O)C3CCN(S(=O)(=O)c4cccc5cccnc45)CC3)CC2C)c1 (stereo not drawn)
inactive: growth inhibition [1] -1.53% | growth inhibition [2] -4.12% | viability increase [3] -1.38% | viability [4] 69.9% | viability [5] 67.1% | inhibition [6] 2.65% | RAM network inhibition [7] 1.04%

CCn1c(CNC(=O)c2ccc(OC)cc2)nnc1SC
inactive: growth inhibition [1] -3.98% | growth inhibition [2] 3.58% | viability increase [3] -1.74% | viability [4] 90.6% | viability [5] 91.9% | inhibition [6] 1.44% | RAM network inhibition [7] 4.37%

O=C(O)c1ccc(NS(=O)(=O)c2ccc3c(c2)OCCO3)cc1
inactive: growth inhibition [1] 4.96% | growth inhibition [2] -3.53% | viability increase [3] 0.04% | viability [4] 107% | viability [5] 108% | inhibition [6] 0.975% | RAM network inhibition [7] 1.55%

Cn1c(-n2c(CCN3C(=O)c4ccccc4C3=O)nc3ccccc3c2=O)nc2ccccc21
inactive: growth inhibition [1] 1.63% | growth inhibition [2] -2.29% | viability increase [3] -4.94% | viability [4] 68.2% | viability [5] 81.2% | inhibition [6] 0.65% | RAM network inhibition [7] 2.45%

Cc1ccc(S(=O)(=O)NC2OC(=O)C(Cl)=C2Cl)cc1 (stereo not drawn)
inactive: growth inhibition [1] -17.3% | growth inhibition [2] 10.1% | viability increase [3] -3.7% | viability [4] 86.4% | viability [5] 104% | inhibition [6] 0.495% | RAM network inhibition [7] 2.08%

CCc1nnc(NC(=O)c2cccs2)s1
inactive: growth inhibition [1] -21.3% | growth inhibition [2] -3.98% | viability increase [3] 2.17% | viability [4] 102% | viability [5] 90.1% | inhibition [6] 1.29% | RAM network inhibition [7] 0.32%

O=C(Nc1ccc(-c2nc3cccnc3s2)cc1)c1ccc(Br)o1
inactive: growth inhibition [1] 11.6% | growth inhibition [2] 19.6% | viability increase [3] 3.03% | viability [4] 105% | viability [5] 101% | inhibition [6] 1.11% | RAM network inhibition [7] 0.96%

COC(=O)CSc1nc2ccccc2o1
inactive: growth inhibition [1] -7.46% | growth inhibition [2] -18.7% | viability increase [3] -1.43% | viability [4] 97.8% | viability [5] 96.3% | inhibition [6] 1.3% | RAM network inhibition [7] 1.45%
